How the values were obtained:
[1] = Inhibition of Pseudomonas aeruginosa LasB using Abz-Ala-Gly-Leu-Ala-p-Nitro-Benzyl-Amide as substrate measured for every 60 sec for 30 mins by UV-fluorescence based assay
Summary of the method: (§1)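 Purified LasB enzyme in a fluorometric inhibition assay adapted from a published method. Compounds were screened at a single concentration of 30 μM (follow-ups in duplicate), and selected compounds were retested over 0.4–200 μM in dose–response. A modified version added 0.01% Triton X-100 to the assay buffer.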

[2] = target: T1, Angiotensin-converting enzyme (Oryctolagus cuniculus, UniProt P12822); experiment: Inhibition of rabbit ACE using Abz-FRK(DNP)-P as substrate measured for every 30 sec for 5 mins by UV-fluorescence based assay
T1 sequence (P12822 whole entry): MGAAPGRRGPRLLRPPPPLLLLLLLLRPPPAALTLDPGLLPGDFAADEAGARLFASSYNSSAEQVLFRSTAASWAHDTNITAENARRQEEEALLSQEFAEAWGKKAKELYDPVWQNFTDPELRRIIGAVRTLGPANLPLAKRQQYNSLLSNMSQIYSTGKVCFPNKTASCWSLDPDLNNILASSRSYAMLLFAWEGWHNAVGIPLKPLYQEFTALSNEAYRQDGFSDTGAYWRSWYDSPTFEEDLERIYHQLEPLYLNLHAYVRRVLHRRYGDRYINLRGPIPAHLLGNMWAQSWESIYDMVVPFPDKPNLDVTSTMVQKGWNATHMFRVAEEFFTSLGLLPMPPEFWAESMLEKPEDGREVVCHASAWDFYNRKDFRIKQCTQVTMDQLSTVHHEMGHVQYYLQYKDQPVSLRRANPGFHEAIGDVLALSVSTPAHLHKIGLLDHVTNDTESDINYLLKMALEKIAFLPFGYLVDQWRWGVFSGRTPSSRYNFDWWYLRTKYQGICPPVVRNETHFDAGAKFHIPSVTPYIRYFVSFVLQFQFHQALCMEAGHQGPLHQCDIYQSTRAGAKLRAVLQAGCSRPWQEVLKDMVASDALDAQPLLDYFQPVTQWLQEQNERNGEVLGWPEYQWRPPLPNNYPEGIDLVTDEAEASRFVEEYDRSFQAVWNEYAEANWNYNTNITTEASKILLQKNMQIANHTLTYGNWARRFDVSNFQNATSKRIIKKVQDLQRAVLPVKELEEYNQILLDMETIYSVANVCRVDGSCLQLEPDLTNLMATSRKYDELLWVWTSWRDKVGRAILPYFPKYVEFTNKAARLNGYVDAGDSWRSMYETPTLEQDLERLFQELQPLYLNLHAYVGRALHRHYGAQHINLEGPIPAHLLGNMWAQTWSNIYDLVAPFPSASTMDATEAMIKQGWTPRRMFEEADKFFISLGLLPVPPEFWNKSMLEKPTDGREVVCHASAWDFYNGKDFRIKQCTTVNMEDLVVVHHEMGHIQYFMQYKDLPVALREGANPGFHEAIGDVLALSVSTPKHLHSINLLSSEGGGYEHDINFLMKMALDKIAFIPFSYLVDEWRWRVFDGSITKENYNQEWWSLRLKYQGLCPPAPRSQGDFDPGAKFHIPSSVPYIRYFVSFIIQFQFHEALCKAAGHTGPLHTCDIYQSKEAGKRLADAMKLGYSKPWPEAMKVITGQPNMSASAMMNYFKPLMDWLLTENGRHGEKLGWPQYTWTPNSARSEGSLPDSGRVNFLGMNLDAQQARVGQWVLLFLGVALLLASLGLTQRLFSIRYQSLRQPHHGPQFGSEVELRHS

[3] = tested on: Pseudomonas aeruginosa PAO1; experiment: Inhibition of Pseudomonas aeruginosa PAO1 LasB using ECR as substrate assessed as reduction in elastin hydrolysis at 25 uM incubated for 16 hrs by congo-red dye based spectrophotometry relative to control
Summary of the method: (§2)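 The enzyme source was LasB secreted into P. aeruginosa culture supernatant, with elastin congo-red as substrate. Elastin degradation releases congo-red dye into the supernatant, which is quantified spectrophotometrically.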

[4] = tested on: Pseudomonas aeruginosa PAO1; experiment: Inhibition of Pseudomonas aeruginosa PAO1 LasB using ECR as substrate assessed as reduction in elastin hydrolysis at 50 uM incubated for 16 hrs by congo-red dye based spectrophotometry relative to control; summary of the method: as §2
[5] = target: 72 kDa type IV collagenase (Homo sapiens, UniProt P08253); experiment: Inhibition of human MMP2
Sequence of 72 kDa type IV collagenase (P08253 whole entry): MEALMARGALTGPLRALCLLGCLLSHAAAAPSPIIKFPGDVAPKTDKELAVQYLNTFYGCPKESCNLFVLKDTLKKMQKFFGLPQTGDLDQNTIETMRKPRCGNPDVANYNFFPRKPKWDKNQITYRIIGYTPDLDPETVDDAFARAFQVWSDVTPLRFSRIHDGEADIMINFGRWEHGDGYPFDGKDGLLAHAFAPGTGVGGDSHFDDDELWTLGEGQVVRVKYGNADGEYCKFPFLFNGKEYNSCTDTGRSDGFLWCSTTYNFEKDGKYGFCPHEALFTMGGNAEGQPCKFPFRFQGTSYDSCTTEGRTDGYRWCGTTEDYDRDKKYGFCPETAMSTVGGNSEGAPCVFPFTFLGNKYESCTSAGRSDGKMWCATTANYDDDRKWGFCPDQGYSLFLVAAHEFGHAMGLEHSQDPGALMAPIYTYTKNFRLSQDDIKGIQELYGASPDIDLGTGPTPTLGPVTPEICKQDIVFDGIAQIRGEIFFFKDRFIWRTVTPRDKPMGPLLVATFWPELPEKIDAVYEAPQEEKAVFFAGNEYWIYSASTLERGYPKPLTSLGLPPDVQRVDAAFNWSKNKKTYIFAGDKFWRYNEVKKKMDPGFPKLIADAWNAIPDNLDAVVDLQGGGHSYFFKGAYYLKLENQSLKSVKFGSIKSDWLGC

Collagenase 3 = Collagenase 3 (Homo sapiens, UniProt P45452); experiment: Inhibition of human MMP13
[6] = tested on: ACE (off-target) relative to Pseudomonas aeruginosa PAO1 LasB; experiment: Selectivity index, ratio of Ki for rabbit ACE to Ki for Pseudomonas aeruginosa PAO1 LasB; assay type: toxicity; settings: read-out: Ratio Ki
Interstitial collagenase = target: T2, Interstitial collagenase (Homo sapiens, UniProt P03956); experiment: Inhibition of human MMP1
T2 sequence (P03956 whole entry): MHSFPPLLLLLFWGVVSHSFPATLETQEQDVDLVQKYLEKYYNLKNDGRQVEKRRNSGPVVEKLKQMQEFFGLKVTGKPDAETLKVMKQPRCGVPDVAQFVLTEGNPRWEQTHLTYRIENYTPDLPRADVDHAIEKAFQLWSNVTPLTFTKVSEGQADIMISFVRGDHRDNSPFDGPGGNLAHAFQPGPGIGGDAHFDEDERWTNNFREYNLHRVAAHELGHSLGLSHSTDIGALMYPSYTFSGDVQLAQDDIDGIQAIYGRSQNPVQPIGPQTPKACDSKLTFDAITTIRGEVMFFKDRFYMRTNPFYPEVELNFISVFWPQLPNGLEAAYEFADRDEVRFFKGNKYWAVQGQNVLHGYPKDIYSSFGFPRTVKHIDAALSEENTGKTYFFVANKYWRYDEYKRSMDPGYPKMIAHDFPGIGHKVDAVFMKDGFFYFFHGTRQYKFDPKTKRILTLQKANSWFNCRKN

[7] = Inhibition of Pseudomonas aeruginosa LasB using Abz-Ala-Gly-Leu-Ala-p-Nitro-Benzyl-Amide as substrate by micro-titer based fluorimetric assay; summary of the method: as §1

Row | SMILES | Ki [1] [µM] | Ki [2] [µM] | inhibition [3] [%] | inhibition [4] [%] | IC50 [5] [µM] | IC50 (Collagenase 3) [µM] | selectivity ratio [6] | IC50 (Interstitial collagenase) [µM] | Ki [7] [µM]
1 | O=C(O)CC1(C(=O)NCc2cc3ccccc3[nH]2)Cc2ccccc2C1 | 1.08 | > 57 | 35 | 49 |  |  |  |  | 
2 | O=C(O)CC1(C(=O)NCc2coc3ccccc23)Cc2ccccc2C1 | 1.9 | 31.3 | 41 | 51 |  |  |  |  | 
3 | O=C(O)CC1(C(=O)NCc2nc(-c3ccccc3)cs2)Cc2ccccc2C1 | 0.12 | > 57 | 68 | 76 | > 10 | > 10 | > 356 | > 10 | 
4 | O=C(O)CC1(C(=O)NCc2cc3ccccc3o2)Cc2ccccc2C1 | 1.4 | > 57 | 45 | 54 |  |  |  |  | 
5 | Cc1cc(Br)ccc1C(=O)NC1=NC(=O)CN1 | 18.1 | > 57 |  |  |  |  |  |  | 
6 | Cc1ccc2oc(CNC(=O)C3(CC(=O)O)Cc4ccccc4C3)cc2c1 | 0.45 | > 57 |  | 60 |  |  |  |  | 
7 | C[C@@H](NC(=O)C1(CC(=O)O)Cc2ccccc2C1)c1cc2ccccc2o1 | 2.27 | > 57 | 33 | 44 |  |  |  |  | 
8 | Cn1cc(CNC(=O)CC2(C(=O)O)Cc3ccccc3C2)cn1 | > 92 | > 57 |  | 8 |  |  |  |  | 
9 | NC(=O)[C@H](Cc1ccc(O)cc1)NC(=O)[C@H](Cc1ccccc1)NC(=O)CS |  |  |  |  |  |  |  |  | 0.041
10 | O=C(O)CC1(C(=O)NCc2c[nH]c3ccccc23)Cc2ccccc2C1 | 3.54 | > 57 | 23 | 35 |  |  |  |  | 
11 | O=C(O)CC1(C(=O)NCc2ncc(-c3ccccc3)s2)Cc2ccccc2C1 | 1.19 | > 57 | 42 | 54 |  |  |  |  | 
12 | C[C@H](NC(=O)C1(CC(=O)O)Cc2ccccc2C1)c1cc2ccccc2o1 | 3.21 | > 57 | 37 | 47 |  |  |  |  | 
13 | O=C(O)CC1(C(=O)NCc2nc3ccccc3[nH]2)Cc2ccccc2C1 | 21.5 | > 57 | 11 | 20 |  |  |  |  | 
14 | CC(NC(=O)CC1(C(=O)O)Cc2ccccc2C1)c1cc2ccccc2o1 (racemic) | 14.8 | > 57 |  | 22 |  |  |  |  | 
15 | Cn1cc(CNC(=O)C2(CC(=O)O)Cc3ccccc3C2)cn1 | 4.04 | > 57 |  | 42 |  |  |  |  | 
16 | Cc1ccc2oc(CNC(=O)CC3(C(=O)O)Cc4ccccc4C3)cc2c1 | > 92 | > 57 |  | 2 |  |  |  |  | 
17 | O=C(CC1(C(=O)O)Cc2ccccc2C1)NCc1ccc2ccccc2n1 | 76.2 |  |  | 7 |  |  |  |  | 
18 | O=C(O)CC1(C(=O)NCc2ccc3ccccc3n2)Cc2ccccc2C1 | 0.61 | > 57 |  | 63 |  |  |  |  | 
19 | O=C(O)CC1(C(=O)NCc2ccccc2)Cc2ccccc2C1 | 1.75 | > 57 | 43 | 54 |  |  |  |  | 
20 | O=C(O)CC1(C(=O)NCc2nccs2)Cc2ccccc2C1 | 0.61 | > 57 | 55 | 65 |  |  |  |  | 
21 | O=C(O)CC1(C(=O)NCCc2cc3ccccc3o2)Cc2ccccc2C1 | 5.66 | > 57 | 16 | 25 |  |  |  |  | 
22 | O=C(O)CC1(C(=O)NCc2nc3ccccc3s2)Cc2ccccc2C1 | 0.16 | > 57 | 69 | 79 | > 10 | > 10 | > 356 | > 10 | 
23 | O=C(O)CC1(C(=O)NCCc2nc3ccccc3[nH]2)Cc2ccccc2C1 | 13.6 | > 57 | 11 | 18 |  |  |  |  | 
24 | Cn1c(CNC(=O)C2(CC(=O)O)Cc3ccccc3C2)cc2ccccc21 | 0.69 | > 57 | 51 | 60 |  |  |  |  | 
25 | O=C(O)CC1(C(=O)NCCc2cc3ccccc3s2)Cc2ccccc2C1 | 4.85 | 40.6 | 18 | 28 |  |  |  |  | 
26 | O=C(O)CC1(C(=O)NCCc2cc3ccccc3[nH]2)Cc2ccccc2C1 | 4.34 | > 57 | 18 | 25 |  |  |  |  | 
27 | O=C(O)CC1(C(=O)NCCc2nc3ccccc3s2)Cc2ccccc2C1 | 10.5 | > 57 | 11 | 21 |  |  |  |  | 
28 | O=C(O)CC1(C(=O)NCc2cc3ccccc3s2)Cc2ccccc2C1 | 0.62 | > 57 | 47 | 57 |  |  |  |  | 
29 | Cc1ccccc1OCC(=O)N(CCC(=O)O)Cc1cccc(F)c1F | 6.87 | > 57 |  |  |  |  |  |  | 
30 | Cn1c(CNC(=O)C2(CC(=O)O)Cc3ccccc3C2)nc2ccccc21 | 12.5 | 18 | 21 | 32 |  |  |  |  | 
